Laboratory results taken from ChEMBL document CHEMBL1121701, “Inhibition of liver alanine aminotransferase activity by some benzophenanthridine alkaloids” (J Med Chem, 1981).

Legend:
[1] = The stability constant of adduct formation for glutathione at pH 6.25; format: ADME
Procedure, shortened: (§1)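 Thiol–alkaloid adduct stability constants measured by UV-vis spectrophotometry at 20 °C in 10-mm cells. Aqueous solutions held 4×10^-6 M alkaloid, 4×10^-6 to 1.6×10^-2 M thiol and 4×10^-3 M hexadecyltrimethylammonium bromide. Phosphate buffers of ionic strength 0.05 at the stated pH.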

[2] = target: T1, Alanine aminotransferase 1 (Rattus norvegicus) (UniProt P25409); assay: Effect of thioethanol on alanine aminotransferase inhibition by the compound at 10E-5; settings: for inhibition: concentration not given here
T1 sequence (whole entry): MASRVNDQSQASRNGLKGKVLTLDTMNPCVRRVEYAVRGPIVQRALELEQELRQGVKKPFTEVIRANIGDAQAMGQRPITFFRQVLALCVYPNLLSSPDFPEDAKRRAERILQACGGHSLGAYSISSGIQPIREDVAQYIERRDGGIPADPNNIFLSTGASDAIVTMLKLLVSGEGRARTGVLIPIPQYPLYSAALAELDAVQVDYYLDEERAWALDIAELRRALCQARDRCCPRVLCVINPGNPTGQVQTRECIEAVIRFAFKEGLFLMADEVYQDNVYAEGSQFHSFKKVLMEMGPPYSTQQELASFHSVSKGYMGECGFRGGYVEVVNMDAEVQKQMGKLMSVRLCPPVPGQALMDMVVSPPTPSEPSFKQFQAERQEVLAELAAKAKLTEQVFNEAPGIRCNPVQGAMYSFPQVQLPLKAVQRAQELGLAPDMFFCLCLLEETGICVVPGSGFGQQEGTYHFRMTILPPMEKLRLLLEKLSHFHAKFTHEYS
Procedure, shortened: (§2)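 ALT alkaloid-inhibition assay at 30 °C (L-alanine/2-oxoglutarate substrate, pH 7.4 phosphate, 2,4-dinitrophenylhydrazine read-out at 505 nm). Substrate solution contained 10^-2 M of the thiol. Percent inhibition compared against thiol-free substrate.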

[3] = target: T1, Alanine aminotransferase 1 (Rattus norvegicus); assay: Effect of glutathione on alanine aminotransferase inhibition by the compound at 10E-5; settings: for inhibition: concentration not given here; procedure, shortened: as §2
[4] = The stability constant of adduct formation for thioethanol at pH 5.68; format: ADME; procedure, shortened: as §1
[5] = The stability constant of adduct formation for cysteine at pH 6.25; format: ADME; procedure, shortened: as §1
[6] = target: T1, Alanine aminotransferase 1 (Rattus norvegicus); assay: Effect of cysteine on alanine aminotransferase inhibition by the compound at 10E-5; settings: for inhibition: concentration not given here; procedure, shortened: as §2
[7] = target: T1, Alanine aminotransferase 1 (Rattus norvegicus); assay: Concentration for complete inactivation of alanine aminotransferase
Procedure, shortened: (§3)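 Partially purified rat liver ALT (ammonium sulfate fraction from prednisolone-treated male Wistar rats, lyophilized, diluted in 0.1 M pH 7.4 potassium phosphate). Enzyme preincubated with alkaloid at pH 7.4, room temperature, 30 min. Then added to substrate (8.33×10^-2 M L-alanine, 1.67×10^-3 M 2-oxoglutarate, pH 7.4) at 30 °C. Product read by 2,4-dinitrophenylhydrazine, alkaline NaOH, A505.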

[8] = The stability constant of adduct formation for cysteine at pH 5.68; format: ADME; procedure, shortened: as §1
[9] = The stability constant of adduct formation for glutathione at pH 5.68; format: ADME; procedure, shortened: as §1
[10] = The stability constant of adduct formation for thioethanol at pH 6.25; format: ADME; procedure, shortened: as §1
[11] = target: T1, Alanine aminotransferase 1 (Rattus norvegicus); assay: Inhibitory activity against alanine aminotransferase was measured; procedure, shortened: as §3
[12] = The stability constant of adduct formation for cysteine at pH 5.28; format: ADME
Procedure, shortened: (§4)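 Spectrophotometric measurement at 20 °C in 10-mm cells, with pH checked by meter. Aqueous solutions held 4×10^-6 M alkaloid, 4×10^-6 to 1.6×10^-2 M thiol, and 4×10^-3 M hexadecyltrimethylammonium bromide, in phosphate buffers of ionic strength 0.05. The stability constant (K) of the thiol–iminium adduct was taken at the stated pH.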

[13] = The stability constant of adduct formation for glutathione at pH 5.28; format: ADME; procedure, shortened: as §4
[14] = The stability constant of adduct formation for thioethanol at pH 5.28; format: ADME; procedure, shortened: as §4
[15] = The stability constant of adduct formation for glutathione at pH 5.69; format: ADME; procedure, shortened: as §4
[16] = The stability constant of adduct formation for thioethanol at pH 5.69; format: ADME; procedure, shortened: as §4
[17] = The stability constant of adduct formation for cysteine at pH 5.69; format: ADME; procedure, shortened: as §4

Compound | Log K [1] | Protection [2] | inhibition [2] | Protection [3] | inhibition [3] | Log K [4] | Log K [5] | Protection [6] | inhibition [6] | Concentration [7] | Log K [8] | Log K [9] | Log K [10] | ID50 [11] | Log K [12] | Log K [13] | Log K [14] | Log K [15] | Log K [16] | Log K [17]
COc1ccc2c(c[n+](C)c3c4cc5c(cc4ccc23)OCO5)c1OC.[Cl-] [CHELERYTHRINE CHLORIDE] | 4.39 | 55% | 23% | 70% | 13% | 3.46 | 3.09 | 5% | 40% | 30 µM | 2.74 | 4.39 | 4.05 | 4 µM | – | – | – | – | – | –
C[n+]1cc2c3c(ccc2c2ccc4cc5c(cc4c21)OCO5)OCO3 [SANGUINARIUM] | – | 75% | 20% | 81% | 15% | – | – | 5% | 74% | 50 µM | – | – | – | 3.4 µM | 2.97 | 4.64 | 3.77 | 4.79 | 4.01 | 3.33
